Measured values of several laboratories.
Compare with care: the assays were run in different laboratories.
ALDH1A3: Retinaldehyde dehydrogenase 3 (ALDH1A3, Homo sapiens, UniProt P47895)
PADI4: Protein-arginine deiminase type-4 (PADI4, Homo sapiens, UniProt Q9UM07)
Pancreatic alpha-amylase: Pancreatic alpha-amylase (Homo sapiens, UniProt P04746)
MAOB: Amine oxidase [flavin-containing] B (MAOB, Homo sapiens, UniProt P27338)
CA9: Carbonic anhydrase 9 (CA9, Homo sapiens, UniProt Q16790)
HDAC9: Histone deacetylase 9 (HDAC9, Homo sapiens, UniProt Q9UKV0)
CHRM4: Muscarinic acetylcholine receptor M4 (CHRM4, Homo sapiens, UniProt P08173)

Cc1ccc(-c2ccc(C=O)cc2)c(C)c1 — IC50 (ALDH1A3; enzyme activity; inhibitor): 0.11 µM
N=C(CCl)NCCC[C@H](NC(=O)c1cnc2cc(O)ccc2c1)C(=O)NCc1ccccc1 — IC50 (PADI4; enzyme activity; inhibitor; fluorescence; with preincubation): 0.342 µM
COc1cc(/C=N/NC(=S)N/N=C/c2ccc(N(C)C)cc2)ccc1Oc1ccnc2cc(Cl)ccc12 — IC50 (Pancreatic alpha-amylase; enzyme activity; inhibitor; absorbance): 50 µM
O=C1Nc2ccc(I)cc2/C1=C/c1cc(Br)c(O)c(Br)c1 — IC50 (Dual specificity tyrosine-phosphorylation-regulated kinase 4 (DYRK4, Homo sapiens, UniProt Q9NR20); enzyme activity; inhibitor): 4.94 µM
CC(C)N(CCC(=O)c1ccc2ccccc2c1)Cc1ccccc1 — IC50 (ALDH1A3; enzyme activity; inhibitor): < 10 µM
NC/C(=C\F)COc1cccc(Cn2c(=S)[nH]c(=O)c3[nH]cnc32)c1 — IC50 (MAOB; enzyme activity; inhibitor): 13 µM
O=C(O)c1cc(O)c(O)c(O)c1 — IC50 (Catechol O-methyltransferase (Comt, Rattus norvegicus, UniProt P22734); enzyme activity; inhibitor): 709 µM
N=C(CCl)NCCC[C@H](NC(=O)c1ccc2cc(O)ccc2n1)C(=O)NCc1ccccc1 — IC50 (PADI4; enzyme activity; inhibitor; fluorescence; with preincubation): 0.56 µM
COc1cc(/C=N/NC(=S)N/N=C/c2ccc(Br)cc2)ccc1Oc1ccnc2cc(Cl)ccc12 — IC50 (Pancreatic alpha-amylase; enzyme activity; inhibitor; absorbance): 50.5 µM
O=C(Nc1cc(Cl)cc(Cl)c1)c1ccc2c(c1)C(=O)NC2=O — IC50 (MAOB; enzyme activity; inhibitor): 0.055 µM
CCCC[C@@H](NC(=O)[C@@H](Cc1cn(C(=O)OC)c2ccccc12)NC(=O)[C@H](CC(C)(C)C)NC(=O)N1[C@H](C)CCC[C@@H]1C)C(=O)O — IC50 (Endothelin receptor type B (EDNRB, Homo sapiens, UniProt P24530); ligand displacement; radioligand; cell membranes): 0.00329 µM
CS(=O)(=O)Nc1ccc(Nc2nc(-c3cc4ccccc4oc3=O)cs2)cc1Oc1ccccc1 — IC50 (CA9; enzyme activity; inhibitor): 1.69 µM
N=C(CCl)NCCC[C@H](NC(=O)c1cccc(-c2ccc(O)cc2)c1)C(=O)NCc1ccccc1 — IC50 (PADI4; enzyme activity; inhibitor; fluorescence; with preincubation): 0.524 µM
Cc1cc(O)c(-c2ccc([C@@H](C)CN(C)C)cc2)c2c1[nH]c(=O)c1sccc12 — IC50 (Cyclin-dependent kinase 18, with cyclin Y (CDK18, Homo sapiens, UniProt Q07002); enzyme activity; inhibitor): > 1 µM
COc1ccc(N(Cc2csc(-c3ccccc3)n2)C(=O)CCCCCC(=O)NO)cc1 — IC50 (HDAC9; enzyme activity; inhibitor): > 10 µM
O=C(O)c1ccc(Nc2nc(-c3cc4cc(Br)ccc4oc3=O)cs2)cc1 — IC50 (CA9; enzyme activity; inhibitor): 4.38 µM
N=C(CCl)NCCC[C@H](NC(=O)c1ccc2cc(B(O)O)ccc2c1)c1nc2ccccc2[nH]1 — IC50 (PADI4; enzyme activity; inhibitor; fluorescence; with preincubation): 0.295 µM
O=C(Nc1ccccc1)c1ccc2c(c1)C(=O)NC2=O — IC50 (MAOB; enzyme activity; inhibitor): 3.25 µM
O=C(CCNC(=O)CNC(=O)CC(c1ccccc1)(c1ccccc1)c1ccccc1)NCC1CCN(Cc2ccc(F)cc2)CC1 — IC50 (CHRM4; ligand displacement; radioligand; cell membranes): 11.6 µM
COc1cc(/C=N/NC(=S)N/N=C/c2ccc(Br)s2)ccc1Oc1ccnc2cc(Cl)ccc12 — IC50 (Pancreatic alpha-amylase; enzyme activity; inhibitor; absorbance): 39.1 µM
O=C(Nc1ccc(Cl)c(Br)c1)c1ccc2c(c1)C(=O)NC2=O — IC50 (MAOB; enzyme activity; inhibitor): 0.012 µM
O=C(CCNC(=O)CNC(=O)CC(c1ccccc1)(c1ccccc1)c1ccccc1)NC[C@@H]1CCCN(Cc2ccc(F)nc2)C1 — IC50 (CHRM4; ligand displacement; radioligand; cell membranes): > 30 µM
COc1cc(/C=N/NC(=S)NN=Cc2ccc(CO)o2)ccc1Oc1ccnc2cc(Cl)ccc12 — IC50 (Pancreatic alpha-amylase; enzyme activity; inhibitor; absorbance): 46.4 µM
O=C(Nc1ccc(F)c(F)c1)c1ccc2c(c1)C(=O)NC2=O — IC50 (MAOB; enzyme activity; inhibitor): 0.024 µM
O=C(NO)c1ccc(Cn2cnc3c(Nc4cccc([N+](=O)[O-])c4)ncnc32)cc1 — IC50 (HDAC9; enzyme activity; inhibitor): 0.677 µM
O=C(Nc1ccc(F)c(Cl)c1)c1ccc2c(c1)C(=O)NC2=O — IC50 (MAOB; enzyme activity; inhibitor): 0.015 µM
COc1cc(/C=N/NC(=S)N/N=C/c2ccc(Cl)cc2)ccc1Oc1ccnc2cc(Cl)ccc12 — IC50 (Pancreatic alpha-amylase; enzyme activity; inhibitor; absorbance): 44.1 µM
O=C(N[C@@H](CSCc1ccc([N+](=O)[O-])cc1)C(=O)NO)c1ccccc1 — IC50 (Lactoylglutathione lyase (GLO1, Homo sapiens, UniProt Q04760); enzyme activity; inhibitor): 0.952 µM
COc1ccc(N(Cc2csc(-c3ccc(Br)cc3)n2)C(=O)CCCCCC(=O)NO)cc1 — IC50 (HDAC9; enzyme activity; inhibitor): > 10 µM
COc1cc(/C=N/NC(=S)NN=Cc2sccc2C)ccc1Oc1ccnc2cc(Cl)ccc12 — IC50 (Pancreatic alpha-amylase; enzyme activity; inhibitor; absorbance): 53.6 µM
CN1CCC(CNc2ccc3ncc(-c4cccc(OC(F)(F)F)c4)n3n2)CC1 — IC50 (Beta-1 adrenergic receptor (ADRB1, Homo sapiens, UniProt P08588); cAMP; antagonist): 6.75 µM
N=C(CCl)NCCC[C@H](NC(=O)c1ccc2cc(O)ccc2c1)C(=O)NCc1ccccc1 — IC50 (PADI4; enzyme activity; inhibitor; fluorescence; with preincubation): 0.24 µM
NS(=O)(=O)c1cccc(Nc2nc(-c3cc4cc(Br)ccc4oc3=O)cs2)c1 — IC50 (CA9; enzyme activity; inhibitor): 1.91 µM
N=C(CCl)NCCC[C@H](NC(=O)c1cccc(-c2ccc(O)cc2)c1)c1nc2ccccc2[nH]1 — IC50 (PADI4; enzyme activity; inhibitor; fluorescence; with preincubation): 0.426 µM
COc1cc(/C=N/NC(=S)NN=Cc2ccncc2)ccc1Oc1ccnc2cc(Cl)ccc12 — IC50 (Pancreatic alpha-amylase; enzyme activity; inhibitor; absorbance): 49.7 µM
N=C(CCl)NCCC[C@H](NC(=O)c1ccc2cc(Br)ccc2n1)C(=O)NCc1ccccc1 — IC50 (PADI4; enzyme activity; inhibitor; fluorescence; with preincubation): 1.49 µM
COc1cc(/C=N/NC(=S)N/N=C\c2ccc(CCl)cc2)ccc1Oc1ccnc2cc(Cl)ccc12 — IC50 (Pancreatic alpha-amylase; enzyme activity; inhibitor; absorbance): 58.4 µM
Cc1ccc(-c2ccccc2C=O)c(C)c1 — IC50 (ALDH1A3; enzyme activity; inhibitor): 43.5 µM
N=C(CCl)NCCC[C@H](NC(=O)c1ccc(O)cc1)c1nc2ccccc2[nH]1 — IC50 (PADI4; enzyme activity; inhibitor; fluorescence; with preincubation): 0.718 µM
